# Rin1-Abl PPI inh: blocks binding of human Rin1 to Abl. P00519+Q13671. TR-FRET Rin1/Abl binding, biochemical. inhibition, % at 7.35 µM. hit rate 0.4% among 360,000. AID 588664; in the data active means inhibition above about 5%, passing the limit was not always enough
# GalR3 antag: human GalR3 antagonism | O60755 | HEK293 GalR3-CNG cAMP membrane potential fluorescence; galR3 body fused to GalR1 C-terminus | inhibition, % at 3 µM | hit rate 0.44% among 360,000 | AID 651719;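 active means inhibition above the screen-wide average plus 3 SD, cut at about 13% in these data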;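 further: forskolin and galanin both at EC90 stimulate the cells; cAMP rise reported by CNG channel membrane potential dye signal; 0% = forskolin plus galanin with DMSO and 100% = forskolin alone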
# ASAP1 GAP inh: blocks human ASAP1-stimulated Arf1 GTP hydrolysis. GDP FP detection. AID 624377. hit rate 0.19% among 360,000. inhibition, % at 16.5 µM; in the data active means inhibition above about 25%;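 further: 0% = vehicle with enzyme and substrate and 100% = no enzyme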
# ARFGAP1 inh: inhibitors of rat ARFGAP1; hit rate 0.26% among 360,000; Q62848; Arfgap1-stimulated ARF1 GTP hydrolysis, GDP FP detection; inhibition, % at 16.5 µM;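 active means inhibition above a per-plate limit, mean inhibition of low control wells plus 3 SD, cut at about 25% in these data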;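 further: 0% = DMSO wells with enzyme and 100% = wells lacking Arfgap1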
#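 System: truncated rat Arfgap1 GAP domain / Medium: HEPES-based buffer, pH 7.5 / Also added: N-terminally truncated human ARF1-GTP substrate / Incubation: enzyme reaction 120 min at 25 °C after 20 min preincubation / Measured by: FP of antibody-bound GDP Alexa 633 tracer, ex 620/em 688 nm / Replicates: singlicate, each compound tested once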
# Rin1-Abl confirm: confirmation of inhibitors of human Rin1-Abl interaction. TR-FRET Rin1-Abl binding, purified proteins. AID 602124. shares compounds with Rin1-Abl PPI inh. inhibition, % at 7.35 µM. hit rate 49% among 1,300
# GFP quench: counter-screen for Rin1-Abl inhibitors: GFP fluorescence quenchers. inhibition, % at 6.75 µM. shares compounds with Rin1-Abl PPI inh. inhibitors/quenchers counterscreen. AID 602125. hit rate 8.5% among 1,300;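 further: ABL1-eGFP fusion protein alone without its partner RIN1-SBP; 0% = protein with vehicle and 100% = wells lacking protein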
# GFP quench dose: counter-screen for Rin1-Abl inhibitors: GFP quenchers, dose response; 230 tested, under 10 active; IC50, µM; GFP fluorescence interference/quenching counterscreen; shares compounds with Rin1-Abl PPI inh; call rule not given here;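 further: ABL1-eGFP fusion protein alone without its RIN1 binding partner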
# * marks the source's active call; other numbers are inactive results; nt = no result shown. Shown are actives, neighbours in structure and some others; about 1.2% of the full set was active somewhere. Unless noted, no stated cut-off is given here; in the data, active means inhibition above about 6.5%; inactive means the rest.
SMILES,Rin1-Abl PPI inh,GalR3 antag,ASAP1 GAP inh,ARFGAP1 inh,Rin1-Abl confirm,GFP quench,others
C=CCn1c(C)nnc1SCC(=O)Nc1nc(C)c(C(=O)N(C)C)s1,13*,-5,-6,-14,0,0,
CCCC(=O)NC(=S)Nc1ccccc1F,6.3*,-2,-14,4,nt,nt,
COc1ccc(-c2n[nH]c(=S)n2-c2cc(OC)ccc2OC)cc1,1,-5,-4,3,nt,nt,
Cc1ccc(S(=O)(=O)N(C)[C@H]2C[C@H]3c4[nH]c5cccc(-c6ccccc6)c5c4CCN3C(=O)[C@H]2[C@H](C)O)cc1,nt,-7,5,8,nt,nt,
COc1ccc(N2C[C@@]3(O)CC[C@@H](O)[C@@H](OC)[C@@H]3[C@@](C)(O)[C@@H]2CC=C(C)C)cc1,nt,5,1,1,nt,nt,
COc1ccccc1-n1c(-c2ccc(Cl)cc2)c[nH]c1=S,7.5*,-6,6,-9,-3,-1,
Cc1cc(C)nc(NC(=O)c2c(Cl)cccc2Cl)n1,4.4*,2,11,-7,2,3,
CCn1c(N2CCN(CC(=O)c3c(C)n(C)c4ccccc34)CC2)nc2c1c(=O)[nH]c(=O)n2C,6.4*,-1,7,-4,-2,0,
CCNc1cc2n(c(=O)n1)CCc1cc(OC)c(OC)cc1-2,1,4,-5,15,nt,nt,
C=CCOC(=O)Nc1snnc1C,-1,-6,-5,11,nt,nt,
CC(C)c1nc2oc3c(NCCO)ncnc3c2c2c1COC(C)(C)C2,7.7*,-6,9,0,7.7*,1,
Cc1cccc(-n2c(-c3ccccc3)c[nH]c2=S)c1C,6,-7,12,-4,nt,nt,
Cc1ccc(OC(=O)N(C)C[C@H]2OCc3cn(nn3)CCCC(=O)N([C@@H](C)CO)C[C@@H]2C)cc1,nt,-5,-10,4,nt,nt,
Cc1nc2cc(NC(=O)N3CCCC3)ccc2n1C,-4,-2,0,-7,nt,nt,
C=C1c2cccc(O)c2C(=O)C2C(=O)[C@]3(O)C(=O)C(C(N)=O)C(=O)[C@@H](N(C)C)[C@@H]3[C@@H](O)[C@H]12 (stereo not given in full),33*,-6,11,-1,4,3,
CCN(CC)CCCNC(=O)C1c2ccccc2Oc2ccccc21,5.0*,-3,-12,-9,1,-1,
Cc1cc(NC(=O)CSc2cn(CCNC(=O)c3ccccc3)c3ccccc23)no1,24*,nt,nt,nt,14*,2,
Cc1ccc(NC(=O)NNC(=O)CSC2CCc3ccccc32)c(C)c1 (stereo not given),nt,-7,7,1,nt,nt,
Cc1cc(-c2ccccc2)nc(N/N=C/c2ccc(O)cc2O)n1,11*,-9,5,5,11*,-2,
CCc1cccc(NC(=O)CCCCCC2NC(=O)NC2C)c1 (stereo not given),97*,3,11,-10,100*,1,GFP quench dose=>68
Cc1ccc(NC(=O)Cn2cnc(C(=O)Nc3ccc(C)c(C)c3)n2)cc1C,-3,-6,11,12,nt,nt,
COC(=O)c1cc2c(c3c4ccccc4n(S(=O)(=O)c4ccc(OC)cc4)c13)C(=O)N(Cc1ccco1)C2,nt,-5,-5,0,nt,nt,
O=C(/C=C/[C@H]1O[C@@H](n2ccc(=O)[nH]c2=O)[C@H](O)[C@@H]1O)NCCCc1ccccc1,1,-4,-13,-11,nt,nt,
Cn1c(Cc2ccccc2)nnc1SCC(=O)Nc1ccccc1,3,-2,-5,-6,nt,nt,
COC(=O)c1cc2c(c3c4cc(OC)ccc4n(S(C)(=O)=O)c13)C(=O)N(C)C2,nt,-6,6,10,nt,nt,
Cc1ccc(N=C2NC(=O)C(CC(=O)NCc3ccccc3)S2)cc1C (stereo not given),8.9*,0,3,-2,0,1,
CC1CCCCN1S(=O)(=O)c1ccc(C(=O)Nc2nnc(C3=COCCO3)o2)cc1 (stereo not given),7.8*,0,-1,-5,1,-1,
CC(C)(C)c1ccc(S(=O)(=O)NCC2CCN(C(=O)C(=O)c3cccs3)CC2)cc1,nt,-7,-16,-2,nt,nt,

# Bioassay records: PubChem, The Scripps Research Institute Molecular Screening Center
